MEKK3 PB1 HTS – modulators of MEKK3-MEK5 PB1 binding, primary screen, biochemical, wildtype MEKK3, multiplex bead flow cytometry, Alexa488-MEK5; Mitogen-activated protein kinase kinase kinase 3 (Homo sapiens), Q99759; bead-based flow cytometry, Alexa488-MEK5 binding to MEKK3; actives lie on both sides; 0 = blocked by unlabeled MEK5, 100 = vehicle; binding response (% of control), % at 10 µM; 1.4% of 290,000 active;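 active = binding response more than 3 SD above or below the average of its plate-row segment, actives on both sides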;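 note: Alexa488 bead fluorescence after subtracting the streptavidin-only scavenger bead signal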
Target sequence (Q99759 whole entry, looked up): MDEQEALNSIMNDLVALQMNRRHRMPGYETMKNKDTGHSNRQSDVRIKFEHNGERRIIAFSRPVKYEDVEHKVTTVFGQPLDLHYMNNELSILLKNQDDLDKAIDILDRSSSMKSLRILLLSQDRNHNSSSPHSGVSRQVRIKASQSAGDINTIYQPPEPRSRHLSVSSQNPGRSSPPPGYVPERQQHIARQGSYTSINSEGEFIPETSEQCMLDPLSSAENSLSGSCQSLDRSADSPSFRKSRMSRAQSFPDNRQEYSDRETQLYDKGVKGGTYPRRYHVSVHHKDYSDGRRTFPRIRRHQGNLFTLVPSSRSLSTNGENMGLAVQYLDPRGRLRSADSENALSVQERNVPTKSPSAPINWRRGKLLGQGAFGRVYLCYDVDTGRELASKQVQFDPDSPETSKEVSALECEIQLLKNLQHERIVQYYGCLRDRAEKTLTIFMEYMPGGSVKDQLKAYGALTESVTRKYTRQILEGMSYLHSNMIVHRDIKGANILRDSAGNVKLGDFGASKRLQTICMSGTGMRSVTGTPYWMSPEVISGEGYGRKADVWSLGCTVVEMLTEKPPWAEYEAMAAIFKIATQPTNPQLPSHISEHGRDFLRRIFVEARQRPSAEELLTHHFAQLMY
MEKK2wt PB1 HTS – modulators of MEK5 binding to wildtype MEKK2, primary screen, biochemical, multiplex bead flow cytometry, Alexa488-MEK5 | 1.1% of 290,000 active | AID 1531, 2009 | Mitogen-activated protein kinase kinase kinase 2 (Homo sapiens), Q9Y2U5 | binding response (% of control), % at 10 µM | Alexa488-MEK5 binding to MEKK2 WT; actives lie on both sides; in the data active = binding response below about 67% or above about 130%
VIM-2 inh – VIM-2 metallo-beta-lactamase inhibitors, primary screen, biochemical, epi-absorbance readout, Pseudomonas aeruginosa enzyme | inhibition, % at 5.6 µM | purified VIM-2, nitrocefin hydrolysis, epi-absorbance fluorescence | 0.89% of 290,000 active;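 active = inhibition above the mean of all tested compounds plus 3 SD, cutoff set per screening run, cut at about 7.5% in these data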;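 note: red hydrolysis product quenches plate fluorescence so inhibitors raise well fluorescence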
MEKK2 mut-MEK5 – MEK5 binding signal on mutant MEKK2 PB1, primary screen, biochemical, multiplex bead flow cytometry, Alexa488-MEK5 | Alexa488-MEK5 binding to MEKK2 mutant | percent response, % at 10 µM | 0.35% of 290,000 active | AID 1530, 2009; in the data active = percent response above about 24%, passing the limit was not always enough
IMP-1 inh – IMP-1 metallo-beta-lactamase inhibitors, primary screen, biochemical, epi-absorbance readout, Pseudomonas aeruginosa enzyme. inhibition, % at 5.6 µM. purified IMP-1, nitrocefin hydrolysis, epi-absorbance fluorescence. 0.45% of 290,000 active. AID 1556, 2009. metallo-beta-lactamase IMP-1 (Pseudomonas aeruginosa);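 active = inhibition above the mean plus 3 SD of all compounds in the same screening run, cut at about 4.5% in these data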
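System – purified recombinant IMP-1 beta-lactamase · Input – IMP-1 dispensed at 0.2 nM · Timing – 15 min preincubation plus 25 min reaction at 25 °C · Signal – Epi-absorbance fluorescence, 480 nm excitation, 530 nm emission · Measure – percent IMP-1 inhibition derived from blank-referenced optical density · Controls – Enzyme-plus-DMSO low control, enzyme-free DMSO high control · Replication – singlicate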
MEKK2wt confirm – modulators of MEK5 binding to wildtype MEKK2, confirmation, biochemical, single concentration, multiplex bead flow cytometry; shares compounds with MEKK3 PB1 HTS; Alexa488-MEK5 binding to MEKK2 WT; actives lie on both sides; binding response (% of control), % at 10 µM; 2.4% of 5,900 active; AID 1892, 2009; in the data active = binding response below about 16% or above about 210%; inactive = in between
MEKK2mut-MEK5 – mutant MEKK2 PB1-MEK5 binding signal retest – biochemical, single concentration, multiplex bead flow cytometry, confirmation; shares compounds with MEKK3 PB1 HTS; Alexa488-MEK5 binding to MEKK2 mutant; percent response, % at 10 µM; 2% of 5,900 active; AID 1893, 2009; in the data active = percent response mostly above about 71%, no sharp cut-off; inactive = mostly below about 38%;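 note: higher means compound restores mutant binding toward wildtype level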
MEKK3 confirm – MEKK3 wild-type PB1 binding to MEK5, inhibitors, confirmation, biochemical, bead multiplex flow cytometry, single concentration, wildtype. shares compounds with MEKK3 PB1 HTS. Alexa488-MEK5 binding to MEKK3; stronger effect = lower value. binding response (% of control), % at 10 µM. 1.8% of 5,900 active;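 active = binding response below 72% of control, or above a set upper limit, though filed actives all read lower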
Numbers stand for hits; 0 = inactive; - = no result shown; ! = repeats disagree; [ ] = remark or other dose. This is a sample that favours compounds with a hit; in the whole collection about 3.4% have one here.

SMILES | MEKK3 PB1 HTS | MEKK2wt PB1 HTS | VIM-2 inh | MEKK2 mut-MEK5 | IMP-1 inh | MEKK2wt confirm | MEKK2mut-MEK5 | MEKK3 confirm
COc1ccc2c(CC(=O)OCC(=O)c3ccccc3OC)coc2c1 | 0 | 0 | 0 | 0 | 0 | - | - | -
CCN1CCC(CNCc2cn(-c3ccc(OC)cc3)nc2-c2ccccc2Cl)C1 (configuration not stated) | 0 | 180 | 0 | 0 | 0 | 0 | 0 | 0
CCCCc1c(O)nc2sc3cc(OC)ccc3n2c1=O | 0 | 0 | 0 | 0 | 0 | - | - | -
O=C(Nc1ccc(OC(F)F)c(Cl)c1)c1ccccn1 | 0 | 0 | 0 | 0 | 0 | - | - | -
C=CCSC1=C(C#N)C(c2ccccc2OCC)CC(=O)N1 (configuration not stated) | 0.0[inhibitor] | -8.0[inhibitor] | 0 | 0 | 0 | 0 | 0 | 0
FCCCOc1ccc(-c2nccc(-c3ccc(Cl)cc3)n2)cc1 | 77.0[inhibitor] | 0 | 0 | 0 | 0 | 0 | 0 | 0
CC(C)OC(=O)NC(Nc1ccccc1C(=O)O)(C(F)(F)F)C(F)(F)F | 132 | 0 | 0 | 0 | 0 | 0 | 0 | 0
Cc1ccc(C(=O)N/C(=C\c2cccs2)C(=O)NCCCn2ccnc2)cc1C | 0 | 0 | 0 | 0 | 0 | - | - | -
COC(=O)CSc1nc2cc(C)ccc2cc1C#N | 0 | 0 | 0 | 0 | 0 | - | - | -
O=C(O)Cn1c(-c2cscn2)nc2ccccc21 | 123.0 | 0 | 0 | 0 | 0 | 0 | 0 | 0
Cc1cc(C)nc(N/N=C/c2ccccc2OCc2ccc([N+](=O)[O-])cc2)n1 | 0 | 0 | 0 | 0 | 0 | - | - | -
Cn1cc(CN2CCN(c3ccccc3)CC2)c2ccccc21 | 73.0[inhibitor] | 0 | 0 | 0 | 0 | 0 | 0 | 0
O=C(Cn1cnc2c(nnn2Cc2ccc(Cl)cc2)c1=O)N1CCCc2ccccc21 | 69.0[inhibitor] | 0 | 0 | 0 | 0 | 0 | 0 | 0
CCCN(CC(=O)Nc1ccccc1C)C(=O)/C=C/c1cccs1 | 140.0 | 0 | 0 | 0 | 0 | 0 | 0 | 0
O=C(Nc1ccccc1)c1ccc(S(=O)(=O)N(CCO)CCO)cc1 | 0 | 0 | 0 | 0 | 0 | - | - | -
COc1cccc2sc(N(CCCN(C)C)C(=O)c3ccc(S(=O)(=O)N4CCCc5ccccc54)cc3)nc12 | 0 | 187 | 0 | 38 | 0 | 0 | 0 | 0
COc1ccc(N2C(=O)CCC2(C#N)c2ccc(Br)cc2)cc1 (configuration not stated) | 49[inhibitor] | 0 | 0 | 0 | 0 | 0 | 0 | 0
Cc1cc(N2CCN(C)CC2)nc2ccc(NC(=S)N3CCCCC3)cc12 | 0 | 0 | 0 | 0 | 0 | - | - | -
CCC(C)c1ccc(NC(=S)NCc2cccnc2)cc1 (configuration not stated) | 0 | 0 | 0 | 0 | 0 | - | - | -
COc1ccccc1C(=O)Nc1ccncc1 | 0 | 0 | 0 | 0 | 0 | - | - | -
Cc1ccc2nc(N(CCCN(C)C)C(=O)c3ccc4ncsc4c3)sc2c1 | 0 | 0 | 0 | 0 | 0 | - | - | -
CC1CCCN(c2nc3c(c(=O)[nH]c(=O)n3C)n2CCSc2nc3ccccc3o2)C1 (configuration not stated) | 82[inhibitor] | 0 | 0 | 0 | 0 | 0 | 0 | 0
CC(C)Oc1cccc(C(=O)C2CCCN(Cc3cccn3-c3ccccn3)C2)c1 (configuration not stated) | 0 | 174 | 0 | 0 | 0 | 0 | 0 | 0
